In ChEMBL document CHEMBL2390844, “Evaluation of bioactivities of chlorokojic acid derivatives against dermatophytes couplet with cytotoxicity” (Bioorg Med Chem Lett, 2013):
In brackets after ≈: the same amount, converted by molar mass.

Experiments:
[1] = Antidermatophytic activity against Trichophyton mentagrophytes var. erinacei NCPF 375 after 7 days by broth microdilution method; format: functional; conditions: Arthroderma benhamiae
Procedure, shortened: (§1)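 Broth microdilution per CLSI in RPMI 1640 with L-glutamine, no bicarbonate, buffered to pH 7.0 with 0.165 M MOPS, filter-sterilized. Test dilution series 128-0.0625 μg mL⁻¹; sterility and growth (inoculum) controls on each plate. Wells inoculated, incubated 28°C for 7 days, read visually with an inverted mirror; MIC recorded. Triplicate.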

[2] = Cytotoxicity against human MRC5 cells; format: cell-based; conditions: read-out: MNCC
Procedure, shortened: (§2)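 Maximum non-toxic concentration (MNTC) determined in HeLa and MRC-5 cells by a previously described method, based on cellular morphological alteration.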

[3] = system: Epidermophyton floccosum; test: Antidermatophytic activity against Epidermophyton floccosum RSKK 3027 after 7 days by broth microdilution method; format: functional; conditions: RSKK 3027, 168 h; procedure, shortened: as §1
[4] = system: Nannizzia gypsea; test: Antidermatophytic activity against Microsporum gypseum isolate after 7 days by broth microdilution method; format: functional; conditions: 168 h; procedure, shortened: as §1
[5] = system: Nannizzia gypsea; test: Antidermatophytic activity against Microsporum gypseum NCPF 580 after 7 days by broth microdilution method; format: functional; conditions: NCPF 580, 168 h; procedure, shortened: as §1
[6] = Antidermatophytic activity against Trichophyton mentagrophytes var. erinacei isolate after 7 days by broth microdilution method; format: functional; conditions: Arthroderma benhamiae; procedure, shortened: as §1
[7] = system: Epidermophyton floccosum; test: Antidermatophytic activity against Epidermophyton floccosum isolate after 7 days by broth microdilution method; format: functional; conditions: 168 h; procedure, shortened: as §1
[8] = Cytotoxicity against human HeLa cells; format: cell-based; conditions: read-out: MNCC; procedure, shortened: as §2

Structure (SMILES) | MIC [1] [µg/mL] | MNTC [2] [µg/mL] | MIC [3] [µg/mL] | MIC [4] [µg/mL] | MIC [5] [µg/mL] | MIC [6] [µg/mL] | MIC [7] [µg/mL] | MNTC [8] [µg/mL]
O=c1cc(CCl)oc(CN2CCN(Cc3c(Cl)cccc3Cl)CC2)c1O | 4 (≈ 9.58 µM) | ≥ 512 | 4 (≈ 9.58 µM) | 8 (≈ 19.2 µM) | 4 (≈ 9.58 µM) | 8 (≈ 19.2 µM) | 8 (≈ 19.2 µM) | ≥ 256
O=c1cc(CCl)oc(CN2CCN(CC3CCCCC3)CC2)c1O | 4 (≈ 11.3 µM) | ≥ 512 | 4 (≈ 11.3 µM) | 8 (≈ 22.5 µM) | 4 (≈ 11.3 µM) | 8 (≈ 22.5 µM) | 8 (≈ 22.5 µM) | ≥ 256
O=c1cc(CCl)oc(CN2CCN(c3ccccc3)CC2)c1O | 8 (≈ 23.9 µM) | ≥ 256 | 4 (≈ 11.9 µM) | 8 (≈ 23.9 µM) | 8 (≈ 23.9 µM) | 16 (≈ 47.8 µM) | 8 (≈ 23.9 µM) | ≥ 256
Cc1ccc(N2CCN(Cc3oc(CCl)cc(=O)c3O)CC2)cc1 | 4 (≈ 11.5 µM) | ≥ 64 | 4 (≈ 11.5 µM) | 8 (≈ 22.9 µM) | 4 (≈ 11.5 µM) | 8 (≈ 22.9 µM) | 8 (≈ 22.9 µM) | ≥ 64
O=c1cc(CCl)oc(CN2CCN(Cc3ccc(Cl)cc3)CC2)c1O | 4 (≈ 10.4 µM) | ≥ 128 | 4 (≈ 10.4 µM) | 8 (≈ 20.9 µM) | 4 (≈ 10.4 µM) | 8 (≈ 20.9 µM) | 8 (≈ 20.9 µM) | ≥ 128
O=c1cc(CCl)oc(CN2CC=C(c3ccccc3)CC2)c1O | 8 (≈ 24.1 µM) | ≥ 256 | 8 (≈ 24.1 µM) | 16 (≈ 48.2 µM) | 8 (≈ 24.1 µM) | 16 (≈ 48.2 µM) | 16 (≈ 48.2 µM) | ≥ 256
O=c1cc(CCl)oc(CN2CCN(C3CCCCC3)CC2)c1O | 16 (≈ 46.9 µM) | ≥ 512 | 16 (≈ 46.9 µM) | 32 (≈ 93.9 µM) | 16 (≈ 46.9 µM) | 16 (≈ 46.9 µM) | 32 (≈ 93.9 µM) | ≥ 512
Cc1cccc(N2CCN(Cc3oc(CCl)cc(=O)c3O)CC2)c1C | 4 (≈ 11 µM) | ≥ 256 | 8 (≈ 22 µM) | 16 (≈ 44.1 µM) | 8 (≈ 22 µM) | 8 (≈ 22 µM) | 16 (≈ 44.1 µM) | ≥ 256
Cc1ccccc1N1CCN(Cc2oc(CCl)cc(=O)c2O)CC1 | 8 (≈ 22.9 µM) | ≥ 128 | 16 (≈ 45.9 µM) | 32 (≈ 91.7 µM) | 16 (≈ 45.9 µM) | 16 (≈ 45.9 µM) | 32 (≈ 91.7 µM) | ≥ 128
CCC(C)n1ncn(-c2ccc(N3CCN(c4ccc(OCC5COC(Cn6cncn6)(c6ccc(Cl)cc6Cl)O5)cc4)CC3)cc2)c1=O (stereo not drawn) [ITRACONAZOLE] | 0.25 (≈ 0.354 µM) | – | 0.125 (≈ 0.177 µM) | 0.25 (≈ 0.354 µM) | 0.125 (≈ 0.177 µM) | 0.5 (≈ 0.709 µM) | 0.25 (≈ 0.354 µM) | –
O=c1cc(CCl)oc(CN2CCN(c3ccccc3F)CC2)c1O | 8 (≈ 22.7 µM) | ≥ 128 | 16 (≈ 45.4 µM) | 16 (≈ 45.4 µM) | 8 (≈ 22.7 µM) | 16 (≈ 45.4 µM) | 32 (≈ 90.7 µM) | –
Cc1cccc(CN2CCN(Cc3oc(CCl)cc(=O)c3O)CC2)c1 | 16 (≈ 44.1 µM) | ≥ 512 | 16 (≈ 44.1 µM) | 32 (≈ 88.2 µM) | 16 (≈ 44.1 µM) | 16 (≈ 44.1 µM) | 32 (≈ 88.2 µM) | ≥ 512
O=C(C1CCCCC1)N1CCN(Cc2oc(CCl)cc(=O)c2O)CC1 | 8 (≈ 21.7 µM) | ≥ 128 | 16 (≈ 43.4 µM) | 32 (≈ 86.8 µM) | 16 (≈ 43.4 µM) | 16 (≈ 43.4 µM) | 32 (≈ 86.8 µM) | ≥ 128
N#CC1(c2ccccc2)CCN(Cc2oc(CCl)cc(=O)c2O)CC1 | 16 (≈ 44.6 µM) | ≥ 256 | 16 (≈ 44.6 µM) | 32 (≈ 89.2 µM) | 16 (≈ 44.6 µM) | 32 (≈ 89.2 µM) | 32 (≈ 89.2 µM) | ≥ 256
CN(C/C=C/C#CC(C)(C)C)Cc1cccc2ccccc12 [TERBINAFINE] | 0.125 (≈ 0.429 µM) | – | 0.25 (≈ 0.858 µM) | 0.5 (≈ 1.72 µM) | 0.25 (≈ 0.858 µM) | 0.25 (≈ 0.858 µM) | 0.5 (≈ 1.72 µM) | –
O=c1cc(CCl)oc(CN2CCN(c3ccc(F)cc3)CC2)c1O | 8 (≈ 22.7 µM) | ≥ 128 | 8 (≈ 22.7 µM) | 16 (≈ 45.4 µM) | 8 (≈ 22.7 µM) | 8 (≈ 22.7 µM) | 16 (≈ 45.4 µM) | –
O=C(OCc1ccccc1)N1CCN(Cc2oc(CCl)cc(=O)c2O)CC1 | 4 (≈ 10.2 µM) | ≥ 128 | 4 (≈ 10.2 µM) | 8 (≈ 20.4 µM) | 4 (≈ 10.2 µM) | 8 (≈ 20.4 µM) | 8 (≈ 20.4 µM) | ≥ 256
O=c1cc(CCl)oc(CN2CCN(Cc3ccc(C(F)(F)F)cc3)CC2)c1O | 4 (≈ 9.6 µM) | ≥ 512 | 4 (≈ 9.6 µM) | 8 (≈ 19.2 µM) | 4 (≈ 9.6 µM) | 8 (≈ 19.2 µM) | 8 (≈ 19.2 µM) | ≥ 512
CC(=O)c1ccc(N2CCN(Cc3oc(CCl)cc(=O)c3O)CC2)cc1 | 16 (≈ 42.5 µM) | ≥ 512 | 16 (≈ 42.5 µM) | 16 (≈ 42.5 µM) | 16 (≈ 42.5 µM) | 16 (≈ 42.5 µM) | 16 (≈ 42.5 µM) | ≥ 512
O=c1cc(CCl)oc(CN2CCN(Cc3cc(F)ccc3F)CC2)c1O | 4 (≈ 10.4 µM) | ≥ 256 | 4 (≈ 10.4 µM) | 8 (≈ 20.8 µM) | 4 (≈ 10.4 µM) | 8 (≈ 20.8 µM) | 8 (≈ 20.8 µM) | ≥ 256
O=c1cc(CCl)oc(CN2CC=C(c3ccc(Cl)cc3)CC2)c1O | 8 (≈ 21.8 µM) | ≥ 256 | 8 (≈ 21.8 µM) | 8 (≈ 21.8 µM) | 8 (≈ 21.8 µM) | 8 (≈ 21.8 µM) | 8 (≈ 21.8 µM) | ≥ 256
O=c1cc(CCl)oc(CN2CC=C(c3ccc(F)cc3)CC2)c1O | 16 (≈ 45.7 µM) | ≥ 256 | 16 (≈ 45.7 µM) | 16 (≈ 45.7 µM) | 16 (≈ 45.7 µM) | 16 (≈ 45.7 µM) | 16 (≈ 45.7 µM) | ≥ 256
O=c1cc(CCl)occ1O | 4 (≈ 24.9 µM) | ≥ 256 | 8 (≈ 49.8 µM) | 4 (≈ 24.9 µM) | 2 (≈ 12.5 µM) | 8 (≈ 49.8 µM) | 16 (≈ 99.7 µM) | ≥ 256
O=c1cc(CCl)oc(CN2CCN(c3ccc([N+](=O)[O-])cc3)CC2)c1O | 16 (≈ 42.1 µM) | ≥ 512 | 16 (≈ 42.1 µM) | 32 (≈ 84.3 µM) | 16 (≈ 42.1 µM) | 32 (≈ 84.3 µM) | 32 (≈ 84.3 µM) | ≥ 512
O=c1cc(CCl)oc(CN2CCN(Cc3cccc(C(F)(F)F)c3)CC2)c1O | 4 (≈ 9.6 µM) | ≥ 512 | 4 (≈ 9.6 µM) | 8 (≈ 19.2 µM) | 4 (≈ 9.6 µM) | 8 (≈ 19.2 µM) | 8 (≈ 19.2 µM) | ≥ 512
Cc1ccccc1CN1CCN(Cc2oc(CCl)cc(=O)c2O)CC1 | 16 (≈ 44.1 µM) | ≥ 512 | 16 (≈ 44.1 µM) | 32 (≈ 88.2 µM) | 16 (≈ 44.1 µM) | 32 (≈ 88.2 µM) | 32 (≈ 88.2 µM) | ≥ 512
O=c1cc(CCl)oc(CN2CCN(Cc3ccccc3)CC2)c1O | 16 (≈ 45.9 µM) | ≥ 512 | 16 (≈ 45.9 µM) | 32 (≈ 91.7 µM) | 16 (≈ 45.9 µM) | 32 (≈ 91.7 µM) | 32 (≈ 91.7 µM) | ≥ 512
O=c1cc(CCl)oc(CN2CCN(c3ccc(C(F)(F)F)cc3)CC2)c1O | 32 (≈ 79.4 µM) | ≥ 128 | 32 (≈ 79.4 µM) | 64 (≈ 159 µM) | 32 (≈ 79.4 µM) | 64 (≈ 159 µM) | 64 (≈ 159 µM) | –
COC1=CC(=O)C[C@@H](C)[C@]12Oc1c(Cl)c(OC)cc(OC)c1C2=O [GRISEOFULVIN] | 0.5 (≈ 1.42 µM) | – | 0.5 (≈ 1.42 µM) | 1 (≈ 2.83 µM) | 0.5 (≈ 1.42 µM) | 1 (≈ 2.83 µM) | 1 (≈ 2.83 µM) | –
